In ChEMBL document CHEMBL3797186, “Single Residue Substitutions That Confer Voltage-Gated Sodium Ion Channel Subtype Selectivity in the NaV1.7 Inhibitory Peptide GpTx-1” (J Med Chem, 2016):
Positions of bridges follow the written chain, without caps; N, C: chain ends. Residues, ends and D or L forms follow the SMILES beside them.

Key:
[1] = biological target: Sodium channel protein type 9 subunit alpha (Homo sapiens, UniProt Q15858); assay: Inhibition of human Nav1.7 expressed in HEK293 cells assessed as inward peak current by ion-works quattro patch clamp electrophysiology method; format: cell-based
Chain of Sodium channel protein type 9 subunit alpha (Q15858 whole entry): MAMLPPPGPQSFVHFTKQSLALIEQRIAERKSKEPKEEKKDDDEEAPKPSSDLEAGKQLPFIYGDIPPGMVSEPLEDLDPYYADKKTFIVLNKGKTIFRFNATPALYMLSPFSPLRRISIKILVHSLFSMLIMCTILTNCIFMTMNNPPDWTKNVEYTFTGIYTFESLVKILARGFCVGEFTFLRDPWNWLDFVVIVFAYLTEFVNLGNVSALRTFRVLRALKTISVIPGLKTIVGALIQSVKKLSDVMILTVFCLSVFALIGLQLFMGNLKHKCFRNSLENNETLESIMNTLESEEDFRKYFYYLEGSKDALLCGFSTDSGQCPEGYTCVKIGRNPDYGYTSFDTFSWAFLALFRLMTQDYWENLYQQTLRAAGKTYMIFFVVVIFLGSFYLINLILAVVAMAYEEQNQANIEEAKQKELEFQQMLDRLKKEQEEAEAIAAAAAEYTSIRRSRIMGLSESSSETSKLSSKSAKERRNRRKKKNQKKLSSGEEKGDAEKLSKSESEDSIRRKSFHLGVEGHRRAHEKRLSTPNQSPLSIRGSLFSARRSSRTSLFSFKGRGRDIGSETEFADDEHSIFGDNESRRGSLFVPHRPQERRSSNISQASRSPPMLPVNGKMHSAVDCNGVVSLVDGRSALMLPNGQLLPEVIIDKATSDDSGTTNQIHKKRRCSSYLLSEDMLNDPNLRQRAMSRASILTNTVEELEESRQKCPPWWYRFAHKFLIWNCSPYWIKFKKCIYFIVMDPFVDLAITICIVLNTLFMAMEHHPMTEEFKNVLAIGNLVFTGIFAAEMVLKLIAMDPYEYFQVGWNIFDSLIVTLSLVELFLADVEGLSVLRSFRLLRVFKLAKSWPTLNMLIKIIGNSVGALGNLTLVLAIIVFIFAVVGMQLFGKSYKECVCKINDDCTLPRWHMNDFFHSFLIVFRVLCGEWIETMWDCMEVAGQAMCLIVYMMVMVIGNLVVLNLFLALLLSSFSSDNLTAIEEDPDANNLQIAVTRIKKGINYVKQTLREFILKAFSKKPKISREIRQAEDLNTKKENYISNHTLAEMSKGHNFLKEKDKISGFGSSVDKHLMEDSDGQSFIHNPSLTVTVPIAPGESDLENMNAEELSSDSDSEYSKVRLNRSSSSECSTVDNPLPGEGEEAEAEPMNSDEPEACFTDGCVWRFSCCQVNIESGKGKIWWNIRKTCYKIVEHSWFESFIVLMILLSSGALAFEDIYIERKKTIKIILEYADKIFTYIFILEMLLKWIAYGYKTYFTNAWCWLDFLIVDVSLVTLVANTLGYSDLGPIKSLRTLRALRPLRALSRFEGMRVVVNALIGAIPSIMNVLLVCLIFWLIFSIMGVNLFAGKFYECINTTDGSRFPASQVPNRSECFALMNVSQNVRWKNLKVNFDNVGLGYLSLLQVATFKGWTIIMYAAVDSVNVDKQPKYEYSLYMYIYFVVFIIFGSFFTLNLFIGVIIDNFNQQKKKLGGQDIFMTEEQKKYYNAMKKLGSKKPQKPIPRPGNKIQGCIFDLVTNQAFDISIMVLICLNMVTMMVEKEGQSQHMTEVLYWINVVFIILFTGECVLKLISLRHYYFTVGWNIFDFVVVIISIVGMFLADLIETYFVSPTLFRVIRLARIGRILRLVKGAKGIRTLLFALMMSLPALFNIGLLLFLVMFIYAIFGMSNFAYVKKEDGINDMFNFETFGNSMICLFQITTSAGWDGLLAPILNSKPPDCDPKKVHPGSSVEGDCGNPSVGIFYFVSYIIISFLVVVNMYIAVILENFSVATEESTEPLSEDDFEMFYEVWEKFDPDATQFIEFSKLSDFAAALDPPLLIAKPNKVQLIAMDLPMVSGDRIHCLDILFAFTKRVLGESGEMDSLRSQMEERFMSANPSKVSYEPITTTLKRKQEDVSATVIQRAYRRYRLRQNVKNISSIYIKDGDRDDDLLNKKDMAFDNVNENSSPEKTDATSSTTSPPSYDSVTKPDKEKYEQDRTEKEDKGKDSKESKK

[2] = biological target: Sodium channel protein type 5 subunit alpha (Homo sapiens, UniProt Q14524); assay: Inhibition of human Nav1.5 expressed in HEK293 cells assessed as inward peak current by ion-works quattro patch clamp electrophysiology method; format: cell-based
Chain of Sodium channel protein type 5 subunit alpha (Q14524 whole entry): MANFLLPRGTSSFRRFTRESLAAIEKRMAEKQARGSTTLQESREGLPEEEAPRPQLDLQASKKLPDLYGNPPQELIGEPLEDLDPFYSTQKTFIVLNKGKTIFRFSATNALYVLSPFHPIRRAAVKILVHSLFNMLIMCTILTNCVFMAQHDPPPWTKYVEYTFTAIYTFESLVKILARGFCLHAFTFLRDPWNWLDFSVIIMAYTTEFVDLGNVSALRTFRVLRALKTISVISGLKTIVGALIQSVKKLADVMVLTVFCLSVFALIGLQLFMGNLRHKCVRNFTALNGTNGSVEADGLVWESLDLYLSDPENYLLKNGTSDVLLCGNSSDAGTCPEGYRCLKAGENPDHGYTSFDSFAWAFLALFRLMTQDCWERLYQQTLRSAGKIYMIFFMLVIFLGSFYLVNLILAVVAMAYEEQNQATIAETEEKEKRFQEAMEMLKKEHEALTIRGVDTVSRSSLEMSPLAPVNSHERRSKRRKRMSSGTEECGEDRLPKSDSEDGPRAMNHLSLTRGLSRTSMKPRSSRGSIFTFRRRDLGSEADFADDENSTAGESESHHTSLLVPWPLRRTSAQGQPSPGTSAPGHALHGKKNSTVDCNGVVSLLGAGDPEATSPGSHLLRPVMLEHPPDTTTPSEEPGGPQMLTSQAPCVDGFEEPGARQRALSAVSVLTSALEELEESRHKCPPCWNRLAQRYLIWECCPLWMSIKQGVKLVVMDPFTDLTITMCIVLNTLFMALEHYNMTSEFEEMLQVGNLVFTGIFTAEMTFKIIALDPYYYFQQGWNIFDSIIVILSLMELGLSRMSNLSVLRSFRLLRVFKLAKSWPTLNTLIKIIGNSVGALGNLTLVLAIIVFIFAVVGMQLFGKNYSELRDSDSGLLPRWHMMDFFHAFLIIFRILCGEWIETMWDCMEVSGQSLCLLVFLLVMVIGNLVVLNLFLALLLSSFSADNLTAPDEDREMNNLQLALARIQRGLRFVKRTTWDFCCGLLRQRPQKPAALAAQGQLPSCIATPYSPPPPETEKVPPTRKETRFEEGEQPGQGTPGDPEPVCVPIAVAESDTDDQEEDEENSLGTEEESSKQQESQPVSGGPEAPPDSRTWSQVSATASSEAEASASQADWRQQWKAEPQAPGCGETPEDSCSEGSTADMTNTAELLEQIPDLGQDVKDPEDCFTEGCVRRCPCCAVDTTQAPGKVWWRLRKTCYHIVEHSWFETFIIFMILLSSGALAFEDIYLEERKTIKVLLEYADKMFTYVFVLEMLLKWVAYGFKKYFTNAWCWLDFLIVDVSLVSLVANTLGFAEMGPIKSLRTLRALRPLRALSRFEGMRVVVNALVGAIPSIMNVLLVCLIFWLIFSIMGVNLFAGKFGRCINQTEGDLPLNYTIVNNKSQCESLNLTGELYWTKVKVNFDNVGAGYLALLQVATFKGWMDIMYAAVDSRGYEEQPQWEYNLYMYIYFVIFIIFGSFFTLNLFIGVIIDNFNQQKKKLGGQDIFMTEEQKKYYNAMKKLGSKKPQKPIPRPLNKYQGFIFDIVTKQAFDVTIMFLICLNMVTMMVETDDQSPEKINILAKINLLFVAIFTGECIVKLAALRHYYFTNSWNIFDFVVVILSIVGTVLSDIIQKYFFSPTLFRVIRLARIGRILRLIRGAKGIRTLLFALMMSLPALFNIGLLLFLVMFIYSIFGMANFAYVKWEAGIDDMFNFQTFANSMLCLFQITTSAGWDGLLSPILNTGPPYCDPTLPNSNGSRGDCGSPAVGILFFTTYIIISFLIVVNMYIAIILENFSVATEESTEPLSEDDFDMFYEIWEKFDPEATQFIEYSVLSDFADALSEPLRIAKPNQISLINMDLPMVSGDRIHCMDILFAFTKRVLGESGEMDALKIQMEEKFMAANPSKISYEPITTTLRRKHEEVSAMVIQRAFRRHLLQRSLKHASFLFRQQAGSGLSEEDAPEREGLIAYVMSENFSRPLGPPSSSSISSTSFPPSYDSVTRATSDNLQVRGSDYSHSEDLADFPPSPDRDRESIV
Procedure, shortened: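 Stable HEK293 line expressing human NaV1.5, recorded by population patch clamp on the IonWorks Quattro.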

Work on `CC[C@H](C)[C@@H]1NC(=O)[C@@H]2CSSC[C@@H]3NC(=O)[C@H](C(C)C)NC(=O)[C@H](CC(C)C)NC(=O)[C@H](CC(N)=O)NC(=O)[C@@H]4CCCN4C(=O)[C@H](CCCNC(=N)N)NC(=O)[C@H](CSSC[C@H](NC(=O)[C@@H](N)CC(=O)O)C(=O)N[C@@H](CC(C)C)C(=O)NCC(=O)N[C@@H](Cc4ccccc4)C(=O)N[C@@H](CCSC)C(=O)N[C@@H](CCCNC(=N)N)C(=O)N[C@@H](CCCCN)C(=O)N2)NC(=O)[C@H](CSSC[C@@H](C(=O)N[C@@H](CCCCN)C(=O)N[C@@H](Cc2ccc(O)cc2)C(=O)N[C@H](C(=O)N[C@@H](Cc2ccccc2)C(N)=O)C(C)C)NC(=O)[C@H](Cc2c[nH]c4ccccc24)NC(=O)[C@H](CCCCN)NC(=O)[C@H](Cc2cnc[nH]2)NC(=O)[C@H]([C@@H](C)O)NC(=O)[C@H](CCCNC(=N)N)NC(=O)[C@H](CO)NC3=O)NC(=O)[C@H](CCCCN)NC(=O)[C@H](CC(=O)O)NC(=O)[C@H](CC(N)=O)NC(=O)[C@H](CCC(=O)O)NC(=O)[C@@H]2CCCN2C1=O` (H-DCLGFMRKCIPENDKCCRPNLVCSRTHKWCKYVF-NH2; disulfide 2-17, 9-23, 16-30) yielded an IC50 [1] of 0.28 µM and an IC50 [2] greater than 5 µM.

In the case of `CC[C@H](C)[C@@H]1NC(=O)[C@@H]2CSSC[C@@H]3NC(=O)[C@H](C(C)C)NC(=O)[C@H](CC(C)C)NC(=O)[C@H](CC(N)=O)NC(=O)[C@@H]4CCCN4C(=O)[C@H](CCCNC(=N)N)NC(=O)[C@H](CSSC[C@H](NC(=O)[C@@H](N)CC(=O)O)C(=O)N[C@@H](CC(C)C)C(=O)NCC(=O)N[C@@H](Cc4ccccc4)C(=O)N[C@@H](CCSC)C(=O)N[C@@H](CCCNC(=N)N)C(=O)N[C@@H](CCCCN)C(=O)N2)NC(=O)[C@H](CSSC[C@@H](C(=O)N[C@@H](CCCCN)C(=O)N[C@@H](Cc2ccc(O)cc2)C(=O)N[C@H](C(=O)N[C@@H](Cc2ccccc2)C(N)=O)C(C)C)NC(=O)[C@H](Cc2c[nH]c4ccccc24)NC(=O)[C@H](CCCCN)NC(=O)[C@H](Cc2cnc[nH]2)NC(=O)[C@H]([C@@H](C)O)NC(=O)[C@H](CCCNC(=N)N)NC(=O)[C@H](CO)NC3=O)NC(=O)[C@H](CCCNC(=N)N)NC(=O)[C@H](CC(=O)O)NC(=O)[C@H](CC(N)=O)NC(=O)[C@H](CC(=O)O)NC(=O)[C@@H]2CCCN2C1=O` (H-DCLGFMRKCIPDNDRCCRPNLVCSRTHKWCKYVF-NH2; disulfide 2-17, 9-23, 16-30), the IC50 [1] is reported as 0.22 µM and the IC50 [2] is reported as greater than 5 µM.

For `CC[C@@H](C)[C@H]1NC(=O)[C@H]2CSSC[C@@H]3NC(=O)[C@@H](C(C)C)NC(=O)[C@H](CC(C)C)NC(=O)[C@H](CC(N)=O)NC(=O)[C@@H]4CCCN4C(=O)[C@H](CCCNC(=N)N)NC(=O)[C@H](CSSC[C@@H](NC(=O)[C@@H](N)CC(=O)O)C(=O)N[C@H](C)C(=O)NCC(=O)N[C@@H](Cc4ccccc4)C(=O)N[C@H](CCSC)C(=O)N[C@@H](CCCNC(=N)N)C(=O)N[C@@H](CCCCN)C(=O)N2)NC(=O)[C@@H](CSSC[C@@H](C(=O)N[C@@H](CCCCN)C(=O)N[C@@H](Cc2ccc(O)cc2)C(=O)N[C@H](C(=O)N[C@@H](Cc2ccccc2)C(N)=O)C(C)C)NC(=O)[C@@H](Cc2c[nH]c4ccccc24)NC(=O)[C@H](CCCCN)NC(=O)[C@H](Cc2cnc[nH]2)NC(=O)[C@@H]([C@H](C)O)NC(=O)[C@@H](CCCNC(=N)N)NC(=O)[C@H](CO)NC3=O)NC(=O)[C@@H](CCCCN)NC(=O)[C@H](CC(=O)O)NC(=O)[C@@H](CC(N)=O)NC(=O)[C@H](CC(=O)O)NC(=O)[C@@H]2CCCN2C1=O`, the IC50 [1] was 0.43 µM and the IC50 [2] was greater than 5 µM.

In the case of `CC[C@H](C)[C@@H]1NC(=O)[C@@H]2CSSC[C@@H]3NC(=O)[C@H](C(C)C)NC(=O)[C@H](CC(C)C)NC(=O)[C@H](CC(N)=O)NC(=O)[C@@H]4CCCN4C(=O)[C@H](CCCNC(=N)N)NC(=O)[C@H](CSSC[C@H](NC(=O)[C@@H](N)CC(=O)O)C(=O)N[C@@H](CC(C)C)C(=O)NCC(=O)N[C@@H](Cc4ccccc4)C(=O)N[C@@H](CCSC)C(=O)N[C@@H](CCCNC(=N)N)C(=O)N[C@@H](CCCCN)C(=O)N2)NC(=O)[C@H](CSSC[C@@H](C(=O)N[C@@H](CCCCN)C(=O)N[C@@H](Cc2ccc(O)cc2)C(=O)N[C@H](C(=O)N[C@@H](Cc2ccccc2)C(N)=O)C(C)C)NC(=O)[C@H](Cc2c[nH]c4ccccc24)NC(=O)[C@H](CCCCN)NC(=O)[C@H](Cc2cnc[nH]2)NC(=O)[C@H]([C@@H](C)O)NC(=O)[C@H](CCCNC(=N)N)NC(=O)[C@H](CO)NC3=O)NC(=O)[C@H](CCCCN)NC(=O)[C@H](CC(=O)O)NC(=O)[C@H](Cc2c[nH]c3ccccc23)NC(=O)[C@H](CC(=O)O)NC(=O)[C@@H]2CCCN2C1=O` (H-DCLGFMRKCIPDWDKCCRPNLVCSRTHKWCKYVF-NH2; disulfide 2-17, 9-23, 16-30), the IC50 [1] is reported as 0.08 µM and the IC50 [2] is reported as greater than 5 µM.

Compound `CC[C@H](C)[C@@H]1NC(=O)[C@@H]2CSSC[C@@H]3NC(=O)[C@H](C(C)C)NC(=O)[C@H](CC(C)C)NC(=O)[C@H](CC(N)=O)NC(=O)[C@@H]4CCCN4C(=O)[C@H](CCCNC(=N)N)NC(=O)[C@H](CSSC[C@H](NC(=O)[C@@H](N)CC(=O)O)C(=O)N[C@@H](CC(C)C)C(=O)NCC(=O)N[C@@H](Cc4ccccc4)C(=O)N[C@@H](CCSC)C(=O)N[C@@H](CCCNC(=N)N)C(=O)N[C@@H](CCCCN)C(=O)N2)NC(=O)[C@H](CSSC[C@@H](C(=O)N[C@@H](CCCCN)C(=O)N[C@@H](Cc2ccc(O)cc2)C(=O)N[C@H](C(=O)N[C@@H](Cc2ccccc2)C(N)=O)C(C)C)NC(=O)[C@H](Cc2c[nH]c4ccccc24)NC(=O)[C@H](CCCNC(=N)N)NC(=O)[C@H](Cc2cnc[nH]2)NC(=O)[C@H]([C@@H](C)O)NC(=O)[C@H](CCCNC(=N)N)NC(=O)[C@H](CO)NC3=O)NC(=O)[C@H](CCCCN)NC(=O)[C@H](CC(=O)O)NC(=O)[C@H](CC(N)=O)NC(=O)[C@H](CC(=O)O)NC(=O)[C@@H]2CCCN2C1=O` has an IC50 [1] of 0.09 µM and an IC50 [2] greater than 5 µM.

Work on `CC[C@H](C)[C@@H]1NC(=O)[C@@H]2CSSC[C@@H]3NC(=O)[C@H](C(C)C)NC(=O)[C@H](CC(C)C)NC(=O)[C@H](CC(N)=O)NC(=O)[C@@H]4CCCN4C(=O)[C@H](CCCNC(=N)N)NC(=O)[C@H](CSSC[C@H](NC(=O)[C@@H](N)CC(=O)O)C(=O)N[C@@H](CC(C)C)C(=O)NCC(=O)N[C@@H](Cc4ccccc4)C(=O)N[C@@H](CCSC)C(=O)N[C@@H](CCCNC(=N)N)C(=O)N[C@@H](CCCCN)C(=O)N2)NC(=O)[C@H](CSSC[C@@H](C(=O)N[C@@H](CCCCN)C(=O)N[C@@H](Cc2ccc(O)cc2)C(=O)N[C@H](C(=O)N[C@@H](Cc2ccccc2)C(N)=O)C(C)C)NC(=O)[C@H](Cc2c[nH]c4ccccc24)NC(=O)[C@H](CCCCN)NC(=O)[C@H](Cc2cnc[nH]2)NC(=O)[C@H]([C@@H](C)O)NC(=O)[C@H](CCCNC(=N)N)NC(=O)[C@H](CCC(=O)O)NC3=O)NC(=O)[C@H](CCCCN)NC(=O)[C@H](CC(=O)O)NC(=O)[C@H](CC(N)=O)NC(=O)[C@H](CC(=O)O)NC(=O)[C@@H]2CCCN2C1=O` (H-DCLGFMRKCIPDNDKCCRPNLVCERTHKWCKYVF-NH2; disulfide 2-17, 9-23, 16-30) yielded an IC50 [1] greater than 5 µM and an IC50 [2] greater than 5 µM.
